Reference: ChEMBL document CHEMBL1149343, “Discovery of antiglioma activity of biaryl 1,2,3,4-tetrahydroisoquinoline derivatives and conformationally flexible analogues” (J Med Chem, 2006)

Columns and labels:
C6 = assay: Cytotoxicity against rat C6 glioma cell line; format: functional, cell-based
Method in brief: (§1)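 Cells were maintained in 10% FCS BME (Basal Media Eagle). Compound exposure was in 2% FCS BME for 96 h at 37 °C in humidified 5% CO2. IC50 values came from dose-response experiments over a 4-day incubation.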

Astrocyte = assay: Cytotoxicity against rat astrocytes; format: functional, cell-based; method in brief: as §1
LNCaP = assay: Cytotoxicity against human LNCaP cell line; format: functional, cell-based
U-87 MG = assay: Cytotoxicity against human U87 cell line; format: functional, cell-based, U-87MG ATCC
HeLa = assay: Cytotoxicity against human HeLa cell line; format: functional, cell-based
T98G = assay: Cytotoxicity against human T98G cell line; format: functional, cell-based
A549 = assay: Cytotoxicity against human A549 cell line; format: functional, cell-based
MCF7 = assay: Cytotoxicity against human MCF7 cell line; format: functional, cell-based

With `Nc1ccc(CC2NCCc3cc(O)c(O)cc32)cc1` (centres undefined) the IC50 (C6) was > 50 µM.
`COc1cc2c(cc1OC)CN(CCc1ccc(-c3ccccc3)cc1)CC2` was tested, and the IC50 (Astrocyte) was 15.5 µM and the IC50 (C6) was 9.3 µM.
Work on `COc1cc2c(cc1OC)C(Cc1ccc(-c3ccccc3)cc1)NCC2` (centres undefined) yielded an IC50 (Astrocyte) of 83.8 µM and an IC50 (C6) of 4.1 µM.
`O=C(c1ccccc1)c1ccc(CC2NCCc3cc(O)c(O)cc32)cc1` (centres undefined) showed an IC50 (Astrocyte) of 21 µM and an IC50 (C6) of 9.4 µM.
With `Oc1ccc(CCNCCc2ccc(-c3ccccc3)cc2)cc1O` the IC50 (Astrocyte) was > 100 µM and the IC50 (C6) was 8.6 µM.
In the case of `C=C1C(OC(=O)N(C)C)=C(c2ccc(C)cc2)Oc2cc(Cl)ccc2N1C`, the IC50 (C6) is reported as 37.5 µM.
Work on `COc1cc2c(cc1OC)C(Cc1ccc(C(=O)c3ccccc3)cc1)NCC2` (centres undefined) yielded an IC50 (Astrocyte) of 40 µM and an IC50 (C6) of 40 µM.
In the case of `CN1CCc2cc(O)c(O)cc2C1Cc1ccc(-c2ccccc2)cc1` (centres undefined), the IC50 (Astrocyte) is reported as 15 µM and the IC50 (C6) is reported as 8 µM.
In the case of `COc1cc(C(O)C2CNCCc3cc(O)c(O)cc32)cc(OC)c1OC` (centres undefined), the IC50 (C6) is reported as > 50 µM.
In the case of `COc1ccc(CCN(C)CCc2ccc(-c3ccccc3)cc2)cc1OC`, the IC50 (Astrocyte) is reported as 39 µM and the IC50 (C6) is reported as 12.5 µM.
`Oc1cc2c(cc1O)C(Cc1ccc(-c3ccccc3)cc1)NCC2` (centres undefined) gave an IC50 (LNCaP) of 10.7 µM, an IC50 (U-87 MG) of 25.9 µM and an IC50 (HeLa) of 3 µM. The IC50 (Astrocyte) was 29 µM, the IC50 (T98G) was 10.2 µM and the IC50 (C6) was 2.6 µM. The IC50 (A549) was 10.2 µM and the IC50 (MCF7) was 3.8 µM.
`O=NN(CCCl)C(=O)NCCCl` [CARMUSTINE] was tested, and the IC50 (Astrocyte) was 156 µM and the IC50 (C6) was 9.3 µM.
In the case of `O=c1[nH]cc(F)c(=O)[nH]1` [FLUOROURACIL], the IC50 (Astrocyte) is reported as > 100 µM and the IC50 (C6) is reported as 6.1 µM.
`N[C@@H](Cc1ccc(N(CCCl)CCCl)cc1)C(=O)O` [MELPHALAN] was tested, and the IC50 (Astrocyte) was 34 µM and the IC50 (C6) was 12.6 µM.
Compound `CCC(C)N(C)C(=O)c1cc2ccccc2c(-c2ccccc2Cl)n1` (centres undefined) [PK-11195] has an IC50 (C6) of 73 µM.
For `CN1C(=O)CN=C(c2ccc(Cl)cc2)c2cc(Cl)ccc21` [RO-54864], the IC50 (C6) was 95 µM.
With `COc1cc(C[C@@H]2NCCc3cc(O)c(O)cc32)cc(OC)c1OC` [TRETOQUINOL] the IC50 (C6) was > 50 µM.
